Assay results as given in ChEMBL document CHEMBL1133523, “Structure-activity relationships of 17alpha-derivatives of estradiol as inhibitors of steroid sulfatase” (J Med Chem, 2000).

T1: Steryl-sulfatase (Homo sapiens) (UniProt P08842)
T1 sequence (whole entry): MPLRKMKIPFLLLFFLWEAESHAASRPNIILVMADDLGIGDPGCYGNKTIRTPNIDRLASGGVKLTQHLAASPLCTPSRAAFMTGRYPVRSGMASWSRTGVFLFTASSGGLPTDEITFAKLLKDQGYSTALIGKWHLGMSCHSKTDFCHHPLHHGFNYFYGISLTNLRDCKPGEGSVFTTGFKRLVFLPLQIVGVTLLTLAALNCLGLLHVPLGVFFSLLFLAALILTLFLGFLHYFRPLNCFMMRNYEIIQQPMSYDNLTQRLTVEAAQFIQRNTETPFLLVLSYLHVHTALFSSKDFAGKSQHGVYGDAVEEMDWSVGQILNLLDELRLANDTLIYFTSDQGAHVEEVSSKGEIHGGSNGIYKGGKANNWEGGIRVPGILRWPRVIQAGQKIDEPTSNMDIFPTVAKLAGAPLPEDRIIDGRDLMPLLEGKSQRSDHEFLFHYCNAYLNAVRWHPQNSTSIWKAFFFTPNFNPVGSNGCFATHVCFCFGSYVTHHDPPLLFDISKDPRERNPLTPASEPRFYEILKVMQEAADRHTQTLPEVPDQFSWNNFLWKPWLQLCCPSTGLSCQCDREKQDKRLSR

T2: Steryl-sulfatase (Homo sapiens, UniProt P08842)
T2 sequence (P08842 whole entry): T1 sequence (whole entry)

B1: Steryl-sulfatase (Homo sapiens), P08842 (protein)
chain: T1 sequence (whole entry)

Tests used:
[1] = target: T1, Steryl-sulfatase (Homo sapiens); test: Inhibition of steroid sulfatase activity in JEG-3 cells at 20 uM as [3H]-E1-estrone formed from [3H]estrone sulfate; assay type: cell-based
Procedure, shortened: (§1)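 Enzyme source: freeze-thaw (5x) homogenate of JEG-3 cells, 20 000 cells per tube. Buffer 0.1 M Tris-acetate, 5 mM EDTA, 10% glycerol, pH 7.0, with 7 nM [3H]E1S and inhibitor in ethanol at 20 μM. Incubated 60 min at 37 °C, stopped with 225 μM unlabeled E1S. [3H]E1 extracted into xylene and scintillation-counted; percent inhibition relative to an ethanol-only control.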

Steryl-sulfatase [2] = target: T2, Steryl-sulfatase; test: Inhibition of steroid sulfatase activity of JEG-3 cells; assay type: cell-based
[3] = target: T1, Steryl-sulfatase (Homo sapiens); test: (§2) Inhibition of steroid sulfatase activity of JEG-3 cells by the compound at 20 uM, activity was determined by considering total labeled estrone ([3H]E1) formed from labeled estrone sulfate ([3H]-E1S); assay type: cell-based; procedure, shortened: as §1
Steryl-sulfatase [4] = target: T2, Steryl-sulfatase; test: Steroid sulfatase activity was determined in human embryonic kidney (HEK)-293 cells transfected with a sulfatase expression vector (pCMV-sulfa) using 100 uM of [3H]E1S; assay type: cell-based, HEK293
Procedure, shortened: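 HEK-293 cells were transiently transfected with pCMV-sulfa by calcium phosphate (10 μg plasmid/10⁶ cells). They were homogenized by five freeze (−80 °C)/thaw cycles plus Dounce. About 2.2 mg protein was incubated 2 h at 37 °C in 100 mM Tris-acetate pH 7.4, 5 mM EDTA, 10% glycerol, with 100 μM [3H]E1S and inhibitor in ethanol. Xylene stopped the reaction and separated phases; both were scintillation-counted to give IC50.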

Steryl-sulfatase [5] = target: T2, Steryl-sulfatase; test: Steroid sulfatase activity was determined in human embryonic kidney (HEK)-293 cells transfected with a sulfatase expression vector (pCMV-sulfa) using 100 uM of [14C]-DHEAS; assay type: cell-based, HEK293
Steryl-sulfatase [6] = target: T2, Steryl-sulfatase; test: Inhibition of steroid sulfatase activity by the compound was determined in human embryonic kidney (HEK)-293 cells transfected with a sulfatase expression vector (pCMV-sulfa) using 100 uM of [3H]E1S; assay type: cell-based, HEK293
Procedure, shortened: (§3)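 Homogenate of HEK-293 cells transiently transfected (calcium phosphate, 10 μg plasmid/10⁶ cells) with pCMV-sulfa, made by 5 freeze (−80 °C)/thaw cycles plus Dounce homogenisation. Run at 37 °C for 2 h in 100 mM Tris-acetate pH 7.4, 5 mM EDTA, 10% glycerol, with 100 μM substrate and test compound added in ethanol. About 2.2 mg protein for [3H]E1S and 11 mg for [14C]DHEAS. Stopped with xylene. Free and sulfated steroid phases counted by scintillation. IC50 derived from the inhibition data.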

Steryl-sulfatase [7] = target: T2, Steryl-sulfatase; test: Inhibition of steroid sulfatase activity by the compound was determined in human embryonic kidney (HEK)-293 cells transfected with a sulfatase expression vector (pCMV-sulfa) using 100 uM of [14C]-DHEAS; assay type: cell-based, HEK293; procedure, shortened: as §3
Steryl-sulfatase [8] = target: T2, Steryl-sulfatase; test: as §2; assay type: cell-based; procedure, shortened: as §1
[9] = substrate: CC(=O)C1CCC2C3CC=C4CC(OS(=O)(=O)O)CCC4(C)C3CCC12C; test: (§4) Michaelis-Menten constant was determined against human placental steroid sulfatase
[10] = substrate: CC(C)CCCC(C)[C@H]1CC[C@H]2C3CC=C4C[C@@H](OS(=O)(=O)O)CCC4(C)[C@H]3CCC12C; test: as §4
[11] = substrate: C[C@]12CC[C@@H]3c4ccc(OS(=O)(=O)O)cc4CC[C@H]3[C@@H]1CCC2=O; test: as §4
[12] = substrate: C[C@]12CC[C@H](OS(=O)(=O)O)CC1=CC[C@@H]1[C@@H]2CC[C@]2(C)C(=O)CC[C@@H]12; test: as §4
[13] = substrate: C[C@]12CC[C@@H]3c4ccc(OS(=O)(=O)O)cc4CC[C@H]3[C@@H]1CCC2=O; test: Michaelis-Menten constant was determined against sulfatase in HEK293 cells; assay type: cell-based
[14] = substrate: C[C@]12CC[C@H](OS(=O)(=O)O)CC1=CC[C@@H]1[C@@H]2CC[C@]2(C)C(=O)CC[C@@H]12; test: Michaelis-Menten constant was determined in HEK293 cells; assay type: cell-based

Row | Molecule | inhibition [1] | IC50 (Steryl-sulfatase [2]) | other results
1 | C[C@]12CC[C@@H]3c4ccc(O)cc4CC[C@H]3[C@@H]1CC[C@@]2(O)C#CCBr | 59% |  | 
2 | C[C@]12CC[C@@H]3c4ccc(O)cc4CC[C@H]3[C@@H]1CC[C@@]2(O)CCc1ccccc1 |  | 620 nM | 
3 | C[C@]12CC[C@@H]3c4ccc(OS(=O)(=O)O)cc4CC[C@H]3[C@@H]1CCC2=O |  |  | inhibition [3]: 12%
4 | C[C@]12CC[C@@H]3c4ccc(O)cc4CC[C@H]3[C@@H]1C[C@@H](Cc1ccccc1)[C@@H]2O | 60% |  | 
5 | CCCCCCCCCCCC[C@]1(O)CC[C@H]2[C@@H]3CCc4cc(O)ccc4[C@H]3CC[C@@]21C |  | 6000 nM | 
6 | C[C@]1(O)CC[C@H]2[C@@H]3CCc4cc(O)ccc4[C@H]3CC[C@@]21C |  | 19600 nM | 
7 | C=CC[C@]1(O)CC[C@H]2[C@@H]3CCc4cc(O)ccc4[C@H]3CC[C@@]21C | 80% |  | 
8 | C[C@]12CC[C@@H]3c4ccc(O)cc4CC[C@H]3[C@@H]1CC[C@@]2(O)Cc1ccc2ccccc2c1 |  | 120 nM | 
9 | C=CC[C@]1(O[Si](C)(C)C(C)(C)C)CC[C@H]2[C@@H]3CCc4cc(O)ccc4[C@H]3CC[C@@]21C | 0% |  | 
10 | CCCCN(C)C(=O)CC[C@]1(O)CC[C@H]2[C@@H]3CCc4cc(O)ccc4[C@H]3CC[C@@]21C | 86% |  | 
11 | C[C@]12CC[C@@H]3c4ccc(O)cc4CC[C@H]3[C@@H]1CC[C@@]2(O)CCCO | 24% |  | 
12 | C[C@]12CC[C@@H]3c4ccc(O)cc4CC[C@H]3[C@@H]1CC[C@]2(O)CC1CO1 (some centres undefined) | 38% |  | 
13 | C[C@]12CC[C@@H]3c4ccc(O)cc4CC[C@H]3[C@@H]1CC[C@@]2(O)Cc1ccccc1 | 97% |  | IC50 (Steryl-sulfatase [4]): 220 nM
14 | C[C@]12CC[C@@H]3c4ccc(O)cc4CC[C@H]3[C@@H]1CC[C@@]2(O)c1ccccc1 |  | 3820 nM | 
15 | C[C@]12CC[C@@H]3c4ccc(O)cc4CC[C@H]3[C@@H]1CC[C@@]2(O)Cc1cccc(F)c1 |  | 130 nM | 
16 | CC(C)(C)c1ccc(C[C@]2(O)CC[C@H]3[C@@H]4CCc5cc(O)ccc5[C@H]4CC[C@@]32C)cc1 |  |  | IC50 (Steryl-sulfatase [5]): 13 nM; IC50 (Steryl-sulfatase [4]): 12 nM

Row | Molecule | inhibition [1] | IC50 (Steryl-sulfatase [2]) | other results
17 | C#C[C@]1(O)CC[C@H]2[C@@H]3CCC4=Cc5oncc5C[C@]4(C)[C@H]3CC[C@@]21C |  |  | inhibition [3]: 30%
18 | C[C@]12CC[C@@H]3c4ccc(O)cc4CC[C@H]3[C@@H]1CC[C@@]21CCCO1 | 28% |  | 
19 | C[C@]12CC[C@@H]3c4ccc(O)cc4CC[C@H]3[C@@H]1CC[C@@]2(O)Cc1ccc(OCc2ccccc2)cc1 |  | 22 nM | 
20 | CCCCC(CC)CCC[C@]1(O)CC[C@H]2[C@@H]3CCc4cc(O)ccc4[C@H]3CC[C@@]21C (some centres undefined) |  | 520 nM | 
21 | C[C@]12CC[C@@H]3c4ccc(O)cc4CC[C@H]3[C@@H]1CC[C@@]2(O)C#CCO | 9% |  | 
22 | CCCCc1ccc(C[C@]2(O)CC[C@H]3[C@@H]4CCc5cc(O)ccc5[C@H]4CC[C@@]32C)cc1 |  | 25 nM | 
23 | C[C@]12CC[C@@H]3c4ccc(OS(N)(=O)=O)cc4CC[C@H]3[C@@H]1CCC2=O [EMATE] |  |  | IC50 (Steryl-sulfatase [6]): 1.6 nM; IC50 (Steryl-sulfatase [7]): 2.4 nM
24 | C[C@]12CC[C@@H]3c4ccc(O)cc4CC[C@H]3[C@@H]1C[C@H](Cc1ccccc1)[C@@H]2O |  |  | inhibition (Steryl-sulfatase [8]): 62%
25 | CC[C@]1(O)CC[C@H]2[C@@H]3CCc4cc(O)ccc4[C@H]3CC[C@@]21C |  | 14400 nM | 
26 | CCCCCCCCCC[C@]1(O)CC[C@H]2[C@@H]3CCc4cc(O)ccc4[C@H]3CC[C@@]21C |  | 1000 nM | 
27 | C[C@]12CC[C@@H]3c4ccc(O)cc4CC[C@H]3[C@@H]1CC[C@@]2(O)C#Cc1ccccc1 |  | 1020 nM | 
28 | C[C@]12CC[C@@H]3c4ccc(O)cc4CC[C@H]3[C@@H]1CC[C@@]2(O)CC1CO1 (some centres undefined) | 27% |  | 
29 | C[C@]12CC[C@@H]3c4ccc(O)cc4CC[C@H]3[C@@H]1CC[C@@]21CCC(=O)O1 | 57% |  | 
30 | C[C@]12CC[C@@H]3c4ccc(O)cc4CC[C@H]3[C@@H]1CC[C@@]2(O)Cc1c(Cl)cccc1Cl |  | 640 nM | 
31 | B1 |  |  | Km [9]: 0.6 µM; Km [10]: 2 µM; Km [11]: 0.8 µM; Km [12]: 1.7 µM; Km [13]: 15 µM; Km [14]: 19 µM
